Reference: ChEMBL document CHEMBL1138725, “Discovery of novel 2-(aminoheteroaryl)-thiazole-5-carboxamides as potent and orally active Src-family kinase p56(Lck) inhibitors” (Bioorg Med Chem Lett, 2004)

Key:
[1] = In vitro inhibitory activity against recombinant p56 lck tyrosine kinase expressed as a His-tagged protein in insect cells
Outline: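 Mean of three separate experiments, with standard deviation within ±10%.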

[2] = […] inhibitory activity against proliferation of normal human peripheral blood T lymphocytes; type: functional
[3] = target: T1, Tyrosine-protein kinase JAK3 (Homo sapiens, UniProt P52333); experiment: inhibitory activity against Janus kinase 3
T1 sequence (P52333 whole entry): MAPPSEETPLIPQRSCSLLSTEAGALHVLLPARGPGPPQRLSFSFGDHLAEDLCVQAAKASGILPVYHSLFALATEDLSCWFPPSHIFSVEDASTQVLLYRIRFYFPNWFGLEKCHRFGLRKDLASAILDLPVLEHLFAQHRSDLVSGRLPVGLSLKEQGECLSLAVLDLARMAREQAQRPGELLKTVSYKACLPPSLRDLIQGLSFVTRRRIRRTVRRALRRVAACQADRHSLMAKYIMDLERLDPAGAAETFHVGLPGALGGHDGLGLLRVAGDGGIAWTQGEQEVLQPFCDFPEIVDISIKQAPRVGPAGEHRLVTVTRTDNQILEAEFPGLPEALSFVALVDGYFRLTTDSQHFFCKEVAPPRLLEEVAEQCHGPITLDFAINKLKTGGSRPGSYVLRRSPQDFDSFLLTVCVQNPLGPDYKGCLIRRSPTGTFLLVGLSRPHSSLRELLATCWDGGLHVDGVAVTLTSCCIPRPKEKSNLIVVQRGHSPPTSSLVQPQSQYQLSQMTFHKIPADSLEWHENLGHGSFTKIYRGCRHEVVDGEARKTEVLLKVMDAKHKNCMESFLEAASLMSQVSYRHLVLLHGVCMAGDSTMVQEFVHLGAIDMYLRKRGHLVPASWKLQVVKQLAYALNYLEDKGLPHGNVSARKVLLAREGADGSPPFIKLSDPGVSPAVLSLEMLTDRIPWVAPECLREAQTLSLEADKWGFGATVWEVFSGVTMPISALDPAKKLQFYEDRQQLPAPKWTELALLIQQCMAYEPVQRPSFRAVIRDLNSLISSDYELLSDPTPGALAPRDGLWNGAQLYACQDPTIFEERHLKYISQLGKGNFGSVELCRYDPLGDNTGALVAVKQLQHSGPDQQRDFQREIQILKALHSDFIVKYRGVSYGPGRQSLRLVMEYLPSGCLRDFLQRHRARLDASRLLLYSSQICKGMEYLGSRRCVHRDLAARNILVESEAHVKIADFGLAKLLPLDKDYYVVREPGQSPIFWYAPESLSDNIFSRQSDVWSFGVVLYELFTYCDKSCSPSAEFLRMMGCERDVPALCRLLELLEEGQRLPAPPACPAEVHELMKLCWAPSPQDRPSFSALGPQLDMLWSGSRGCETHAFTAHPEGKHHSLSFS
Outline: (§1)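 Purified kinase enzyme inhibition, reported as IC50 in µM. Each value is the mean of three independent experiments.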

[4] = target: Tyrosine-protein kinase Fgr (Homo sapiens, UniProt P09769); experiment: Inhibitory activity against Fgr kinase
Tyrosine-protein kinase Fgr, sequence (P09769 whole entry): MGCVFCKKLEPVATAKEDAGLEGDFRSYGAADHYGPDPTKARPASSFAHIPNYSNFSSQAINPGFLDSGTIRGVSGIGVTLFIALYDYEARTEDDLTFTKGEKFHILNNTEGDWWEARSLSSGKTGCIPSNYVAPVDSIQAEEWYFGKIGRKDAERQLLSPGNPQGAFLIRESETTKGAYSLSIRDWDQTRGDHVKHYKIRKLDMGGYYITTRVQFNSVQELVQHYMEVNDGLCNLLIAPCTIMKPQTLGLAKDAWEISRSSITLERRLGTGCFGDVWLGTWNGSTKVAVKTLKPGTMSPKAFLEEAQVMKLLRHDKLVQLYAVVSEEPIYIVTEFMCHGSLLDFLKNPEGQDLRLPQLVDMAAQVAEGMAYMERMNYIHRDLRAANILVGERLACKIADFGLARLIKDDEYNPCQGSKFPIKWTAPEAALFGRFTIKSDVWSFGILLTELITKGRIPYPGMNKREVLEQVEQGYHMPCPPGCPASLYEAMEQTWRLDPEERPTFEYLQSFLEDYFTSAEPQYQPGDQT
Outline: (§2)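 Kinase selectivity panel: IC50 for inhibition of each isolated kinase enzyme, reported as the mean of three experiments.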

[5] = target: Tyrosine-protein kinase HCK (Homo sapiens, UniProt P08631); experiment: inhibitory activity against Hck kinase
Tyrosine-protein kinase HCK, sequence (P08631 whole entry): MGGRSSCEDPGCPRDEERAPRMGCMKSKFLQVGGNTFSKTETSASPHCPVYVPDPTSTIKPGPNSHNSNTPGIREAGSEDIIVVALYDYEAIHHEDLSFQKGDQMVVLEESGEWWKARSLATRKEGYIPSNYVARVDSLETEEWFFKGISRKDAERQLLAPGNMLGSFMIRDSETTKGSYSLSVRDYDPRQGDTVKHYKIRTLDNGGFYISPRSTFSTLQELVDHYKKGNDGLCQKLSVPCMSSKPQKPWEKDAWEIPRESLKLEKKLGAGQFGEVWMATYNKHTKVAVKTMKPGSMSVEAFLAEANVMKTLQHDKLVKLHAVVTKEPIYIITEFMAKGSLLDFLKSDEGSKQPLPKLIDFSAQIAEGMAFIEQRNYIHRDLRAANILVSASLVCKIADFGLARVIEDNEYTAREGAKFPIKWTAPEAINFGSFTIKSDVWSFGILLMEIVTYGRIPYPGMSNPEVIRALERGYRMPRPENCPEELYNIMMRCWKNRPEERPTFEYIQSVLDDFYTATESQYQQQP

[6] = target: Cyclin-dependent kinase 2 (Homo sapiens, UniProt P24941); experiment: Inhibitory activity against Cyclin-dependent kinase 2
[7] = target: Cyclin-dependent kinase 4 (Homo sapiens, UniProt P11802); experiment: Inhibitory activity against Cyclin-dependent kinase 4; outline: as §2
Cyclin-dependent kinase 4, sequence (P11802 whole entry): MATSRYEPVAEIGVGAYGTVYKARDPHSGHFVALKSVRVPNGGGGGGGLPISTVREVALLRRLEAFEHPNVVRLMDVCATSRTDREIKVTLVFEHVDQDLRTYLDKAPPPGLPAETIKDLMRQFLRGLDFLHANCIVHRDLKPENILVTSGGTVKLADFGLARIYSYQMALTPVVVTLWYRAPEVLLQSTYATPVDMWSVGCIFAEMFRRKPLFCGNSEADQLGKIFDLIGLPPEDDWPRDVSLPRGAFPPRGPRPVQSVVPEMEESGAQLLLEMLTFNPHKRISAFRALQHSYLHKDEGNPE

[8] = target: Proto-oncogene tyrosine-protein kinase Src (Homo sapiens, UniProt P12931); experiment: Inhibitory activity against Src tyrosine kinase; outline: as §1
Proto-oncogene tyrosine-protein kinase Src, sequence (P12931 2-536 limits assumed): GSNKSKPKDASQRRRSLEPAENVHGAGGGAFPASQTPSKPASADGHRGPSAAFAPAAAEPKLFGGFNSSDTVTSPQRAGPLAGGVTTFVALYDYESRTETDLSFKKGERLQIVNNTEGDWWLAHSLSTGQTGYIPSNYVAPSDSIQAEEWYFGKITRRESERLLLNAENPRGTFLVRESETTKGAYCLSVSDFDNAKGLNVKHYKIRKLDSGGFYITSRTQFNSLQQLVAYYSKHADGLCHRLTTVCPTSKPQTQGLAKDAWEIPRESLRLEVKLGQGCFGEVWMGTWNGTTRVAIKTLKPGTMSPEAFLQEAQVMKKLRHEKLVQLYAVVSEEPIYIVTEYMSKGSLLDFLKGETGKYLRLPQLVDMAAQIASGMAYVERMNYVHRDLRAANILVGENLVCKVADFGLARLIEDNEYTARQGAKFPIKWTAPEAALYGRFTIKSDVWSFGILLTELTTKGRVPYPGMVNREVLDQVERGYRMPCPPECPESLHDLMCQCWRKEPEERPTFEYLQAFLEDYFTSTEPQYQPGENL

[9] = target: Vascular endothelial growth factor receptor 2 (Homo sapiens, UniProt P35968); experiment: inhibitory activity against Vascular endothelial growth factor receptor 2; outline: as §2
Vascular endothelial growth factor receptor 2, sequence (P35968 whole entry): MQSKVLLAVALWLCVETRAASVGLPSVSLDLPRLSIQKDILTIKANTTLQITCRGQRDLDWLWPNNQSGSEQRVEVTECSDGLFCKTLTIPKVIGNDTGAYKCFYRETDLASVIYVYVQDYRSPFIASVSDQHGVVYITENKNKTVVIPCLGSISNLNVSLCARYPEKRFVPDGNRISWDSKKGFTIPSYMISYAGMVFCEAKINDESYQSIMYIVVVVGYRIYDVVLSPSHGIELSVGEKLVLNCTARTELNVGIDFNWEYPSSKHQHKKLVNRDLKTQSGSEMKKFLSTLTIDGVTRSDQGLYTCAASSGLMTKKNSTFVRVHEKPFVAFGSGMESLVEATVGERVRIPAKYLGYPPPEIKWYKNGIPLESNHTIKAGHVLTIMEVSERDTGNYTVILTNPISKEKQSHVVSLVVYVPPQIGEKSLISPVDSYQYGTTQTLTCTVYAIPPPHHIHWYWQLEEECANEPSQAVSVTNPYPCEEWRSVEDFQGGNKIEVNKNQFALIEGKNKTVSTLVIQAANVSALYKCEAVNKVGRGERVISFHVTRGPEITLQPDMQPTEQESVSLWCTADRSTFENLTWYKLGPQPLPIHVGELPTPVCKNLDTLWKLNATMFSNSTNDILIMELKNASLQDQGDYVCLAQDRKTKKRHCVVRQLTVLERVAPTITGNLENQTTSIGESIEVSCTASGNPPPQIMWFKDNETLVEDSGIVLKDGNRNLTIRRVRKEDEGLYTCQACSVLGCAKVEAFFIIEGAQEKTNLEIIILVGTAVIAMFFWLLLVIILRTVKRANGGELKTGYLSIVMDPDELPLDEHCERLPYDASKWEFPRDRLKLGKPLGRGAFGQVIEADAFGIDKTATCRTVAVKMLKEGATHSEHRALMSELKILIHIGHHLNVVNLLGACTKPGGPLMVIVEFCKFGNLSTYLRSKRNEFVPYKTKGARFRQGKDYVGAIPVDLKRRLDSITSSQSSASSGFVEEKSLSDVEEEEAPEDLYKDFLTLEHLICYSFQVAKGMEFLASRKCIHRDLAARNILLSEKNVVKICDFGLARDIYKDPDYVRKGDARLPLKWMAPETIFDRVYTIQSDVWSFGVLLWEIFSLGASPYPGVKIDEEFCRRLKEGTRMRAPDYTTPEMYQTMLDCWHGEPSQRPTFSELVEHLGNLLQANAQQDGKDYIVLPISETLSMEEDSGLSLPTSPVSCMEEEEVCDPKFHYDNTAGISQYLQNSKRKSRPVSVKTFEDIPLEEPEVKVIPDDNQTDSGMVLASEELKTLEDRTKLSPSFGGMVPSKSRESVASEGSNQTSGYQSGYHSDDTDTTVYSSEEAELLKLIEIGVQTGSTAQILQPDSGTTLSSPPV

[10] = Inhibitory activity against Fibroblast growth factor receptor 1
Outline: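 Enzyme IC50 was measured within a kinase selectivity panel and is reported as the mean of three experiments.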

[11] = Plasma protein binding in mouse was determined; type: ADME, cell-free
Rattus norvegicus [12] = organism: Rattus norvegicus; experiment: Dose required for inhibition of paw swelling in rat adjuvant rheumatoid arthritis model; significant reduction observed after 24 hrs; type: functional
Rattus norvegicus [13] = organism: Rattus norvegicus; experiment: Dose required for inhibition of paw swelling in rat adjuvant rheumatoid arthritis model; significant reduction observed after 7 days; type: functional
[14] = Mean residence time was determined in rats at a single dose of 10 mg/kg i.v. and p.o.; type: ADME, organism-based; design: dose 10 mg/kg, route oral; details: rat, in vivo, po
[15] = Half-life was determined in rats at a single dose of 10 mg/kg i.v. and p.o.; type: ADME, organism-based; design: dose 10 mg/kg, route oral; details: rat, in vivo, po
[16] = Plasma clearance was determined in rats at a single dose of 10 mg/kg i.v. and p.o.; type: ADME, organism-based; design: dose 10 mg/kg, route oral; details: rat, in vivo, po
[17] = Time required to reach the maximum plasma concentration was determined in rats at a single dose of 10 mg/kg i.v. and p.o.; type: ADME, organism-based; design: dose 10 mg/kg, route oral; details: rat, po
[18] = Oral bioavailability was determined in rats at a single dose of 10 mg/kg i.v. and p.o.; type: ADME, organism-based; details: rat, in vivo
[19] = Maximum plasma concentration was determined in rats at a single dose of 10 mg/kg i.v. and p.o.; type: ADME, organism-based; design: dose 10 mg/kg, route oral; details: rat, po
[20] = target: Receptor tyrosine-protein kinase erbB-2 (Homo sapiens, UniProt P04626); experiment: Inhibitory activity against HER2 kinase; outline: as §2
Receptor tyrosine-protein kinase erbB-2, sequence (P04626 whole entry): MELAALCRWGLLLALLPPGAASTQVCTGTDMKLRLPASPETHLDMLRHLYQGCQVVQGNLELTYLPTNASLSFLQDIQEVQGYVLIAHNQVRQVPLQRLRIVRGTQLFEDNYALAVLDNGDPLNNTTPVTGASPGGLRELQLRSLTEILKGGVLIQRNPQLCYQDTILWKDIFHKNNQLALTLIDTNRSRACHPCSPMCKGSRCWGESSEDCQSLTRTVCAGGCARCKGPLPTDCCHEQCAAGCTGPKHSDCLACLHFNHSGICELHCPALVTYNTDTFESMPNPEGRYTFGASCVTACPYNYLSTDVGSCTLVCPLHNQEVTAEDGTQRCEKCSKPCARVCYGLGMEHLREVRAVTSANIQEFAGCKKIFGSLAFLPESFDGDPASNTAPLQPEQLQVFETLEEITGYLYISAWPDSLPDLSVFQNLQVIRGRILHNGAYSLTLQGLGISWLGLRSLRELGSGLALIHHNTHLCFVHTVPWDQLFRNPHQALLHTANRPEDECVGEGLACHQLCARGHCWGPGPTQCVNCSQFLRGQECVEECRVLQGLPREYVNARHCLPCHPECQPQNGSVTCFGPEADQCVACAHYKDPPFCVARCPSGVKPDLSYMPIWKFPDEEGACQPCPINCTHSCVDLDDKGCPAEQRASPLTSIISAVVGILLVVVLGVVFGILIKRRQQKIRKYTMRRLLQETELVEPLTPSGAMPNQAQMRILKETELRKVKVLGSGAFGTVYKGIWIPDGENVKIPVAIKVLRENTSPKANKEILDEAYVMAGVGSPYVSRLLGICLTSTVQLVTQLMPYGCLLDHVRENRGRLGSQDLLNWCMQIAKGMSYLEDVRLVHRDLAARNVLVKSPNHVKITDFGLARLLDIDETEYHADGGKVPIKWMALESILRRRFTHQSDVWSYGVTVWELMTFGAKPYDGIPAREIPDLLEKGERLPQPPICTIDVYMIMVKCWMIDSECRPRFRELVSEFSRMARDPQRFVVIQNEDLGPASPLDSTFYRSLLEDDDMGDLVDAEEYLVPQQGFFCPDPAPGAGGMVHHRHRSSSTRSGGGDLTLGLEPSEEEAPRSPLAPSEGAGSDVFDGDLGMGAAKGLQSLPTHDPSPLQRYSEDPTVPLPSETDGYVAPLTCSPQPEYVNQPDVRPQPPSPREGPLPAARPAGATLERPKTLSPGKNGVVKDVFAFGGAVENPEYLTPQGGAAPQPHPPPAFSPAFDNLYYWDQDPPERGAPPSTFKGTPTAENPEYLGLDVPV

Work on `Cc1cccc(Cl)c1NC(=O)c1cnc(NC(=O)C2CC2)s1` yielded an IC50 [1] of 35 nM.

Compound `Cc1cccc(Cl)c1NC(=O)c1cnc(Nc2cccc(N3CCN[C@@H](C)C3)n2)s1` has an IC50 [1] of under 1 nM and an IC50 [2] of 6 nM.

With `Cc1cccc(Cl)c1NC(=O)c1cnc(Nc2ccccc2)s1` the IC50 [1] was 0.6 nM and the IC50 [2] was 210 nM.

`Cc1cccc(Cl)c1NC(=O)c1cnc(Nc2ccnnc2)s1` gave an IC50 [1] of 4 nM and an IC50 [2] of 350 nM.

In the case of `Cc1cccc(Cl)c1NC(=O)c1cnc(Nc2cc(NCCN3CCCC3)ncn2)s1`, the IC50 [1] is reported as 0.4 nM, the Ki [1] is reported as 0.06 nM and the IC50 [2] is reported as 19 nM.

Compound `Cc1cccc(Cl)c1NC(=O)c1cnc(Nc2cccc(NCCN3CCOCC3)n2)s1` has an IC50 [1] of under 1 nM and an IC50 [2] of 11 nM.

For `Cc1cc(C)nc(Nc2ncc(C(=O)Nc3c(C)cccc3Cl)s2)n1`, the IC50 [1] was 50 nM.

`Cc1ccnc(Nc2ncc(C(=O)Nc3c(C)cccc3Cl)s2)c1` gave an IC50 [1] of 0.5 nM and an IC50 [2] of 85 nM.

`Cc1cccc(Cl)c1NC(=O)c1cnc(NC2CCCCC2)s1` gave an IC50 [1] of 374 nM.

With `Cc1cccc(Cl)c1NC(=O)c1cnc(Nc2cc(NCCN3CCOCC3)ncn2)s1` the IC50 [1] was 4 nM and the IC50 [2] was 17 nM.

In the case of `Cc1cc(C)nc(Nc2ncc(C(=O)Nc3c(C)cccc3Cl)s2)c1`, the IC50 [1] is reported as 4 nM.

With `Cc1cccnc1Nc1ncc(C(=O)Nc2c(C)cccc2Cl)s1` the IC50 [1] was 7.3 nM and the IC50 [2] was 365 nM.

Compound `Cc1cccc(Cl)c1NC(=O)c1cnc(Nc2cc(N3CCOCC3)ncn2)s1` has an IC50 [1] of under 1 nM and an IC50 [2] of 3 nM.

In the case of `Cc1cccc(Cl)c1NC(=O)c1cnc(Nc2cccnc2)s1`, the IC50 [1] is reported as 6.7 nM.

With `Cc1cc(C)cc(Nc2ncc(C(=O)Nc3c(C)cccc3Cl)s2)c1` the IC50 [1] was 2 nM and the IC50 [2] was 883 nM.

`Cc1cccc(Cl)c1NC(=O)c1cnc(Nc2ccccn2)s1` showed an IC50 [1] of 1.2 nM.

In the case of `Cc1cccc(Cl)c1NC(=O)c1cnc(Nc2ccncc2)s1`, the IC50 [1] is reported as 10 nM.

`Cc1ccc(Nc2ncc(C(=O)Nc3c(C)cccc3Cl)s2)nc1` gave an IC50 [1] of 1.1 nM and an IC50 [2] of 156 nM.

In the case of `Cc1cc(N(C)c2ncc(C(=O)Nc3c(C)cccc3Cl)s2)nc(C)n1`, the IC50 [1] is reported as 2340 nM.

Compound `Cc1cc(Nc2ncc(C(=O)Nc3c(C)cccc3Cl)s2)nc(C)n1` has an IC50 [3] of 6 nM, an IC50 [4] of under 1 nM and an IC50 [5] of 2 nM. For the same compound, the IC50 [6] was over 25000 nM, the IC50 [7] was over 25000 nM and the IC50 [8] was under 1 nM. It also gave an IC50 [1] of 1.2 nM, a Ki [1] of 0.13 nM and an IC50 [9] of over 10000 nM. The IC50 [10] was over 10000 nM, the IC50 [2] was 80 nM and the Binding [11] was 93.6%. It also gave a Dose (Rattus norvegicus [12]) of 3 mg/kg, a Dose (Rattus norvegicus [13]) of 1 mg/kg and an MRT [14] of 4 h. For the same compound, the half-life [15] was 4 h, the Cl [16] was 29 mL/min/kg and the Tmax [17] was 1 h. The bioavailability [18] was 65%, the Cmax [19] was 2000 nM and the IC50 [20] was 5200 nM.

Work on `Cc1cc(Nc2ncc(C(=O)N(C)c3c(C)cccc3Cl)s2)nc(C)n1` yielded an IC50 [1] of 277 nM.

For `Cc1cccc(Nc2ncc(C(=O)Nc3c(C)cccc3Cl)s2)n1`, the IC50 [1] was under 1 nM and the IC50 [2] was 106 nM.
